Results on 20 molecules are retold here after ChEMBL document CHEMBL1158052, “Tripfordines A-C, sesquiterpene pyridine alkaloids from Tripterygium wilfordii, and structure anti-HIV activity relationships of Tripterygium alkaloids” (J Nat Prod, 2006).

In brackets after ≈: the same amount, converted by molar mass. Activity calls are given as the source filed them. The rule behind the calls is not given here. A value given as a limit tells only on which side of the number the result lay.

Data set [1] deals with Human immunodeficiency virus 1. Put plainly: Antiviral activity against HIV1 infected human H9 lymphocytes assessed as suppression of viral replication. In kind it is functional, organism-based. The essentials:
(§1)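 EC50 is the sample concentration that suppresses HIV replication by 50%. Cytotoxic IC50 is the concentration toxic to 50% of mock-infected cells. Therapeutic index is IC50 divided by EC50.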

A short description of data set [2]: Therapeutic index, ratio of IC50 for human H9 lymphocytes to EC50 for HIV1. The settings on record: HIV-1, read-out: Ratio IC50/EC50. The essentials:
as §1

Data set [3] deals with H9. Put plainly: Cytotoxicity against mock-infected human H9 lymphocytes. The data set is classed as cell-based. The essentials: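 Mock-infected cells, run alongside the HIV replication suppression assay, were exposed to test sample. IC50 was taken as the concentration toxic to 50% of the mock-infected cells.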
Data set [4] relates to A549. Description: Cytotoxicity against human A549 cells. In kind it is functional, cell-based.
Data set [5] deals with HCT-8. Put plainly: Cytotoxicity against human HCT8 cells. In kind it is functional, cell-based.
Data set [6] relates to A-431. Put plainly: Cytotoxicity against human A431 cells. In kind it is functional, cell-based.
Data set [7] can be described thus: Cytotoxicity against human AR751 cells. In kind it is functional, cell-based.
In data set [8] the test system is LNCaP. Description: Cytotoxicity against human LNCAP cells. The data set is classed as functional, cell-based.
Data set [9] deals with PC-3. Put plainly: Cytotoxicity against human PC-3 cells. In kind it is functional, cell-based.

Turning to `CC(=O)OC[C@]12[C@H](OC(C)=O)[C@H](OC(C)=O)[C@@H]3[C@@H](OC(=O)c4ccccc4)[C@@]14O[C@@]3(C)COC(=O)c1cccnc1C(C)C(C)C(=O)O[C@@H]([C@H](OC(C)=O)[C@@H]2OC(C)=O)[C@]4(C)O` (some centres undefined), in [1], the 50% effective concentration (EC50) was found to be 0.9 µg/mL (≈ 1.04 µM).
As for `CC(=O)OC[C@]12[C@H](OC(C)=O)[C@H](OC(C)=O)[C@@H]3[C@@H](OC(=O)c4ccccc4)[C@@]14O[C@@]3(C)COC(=O)c1cccnc1C(C)C(C)C(=O)O[C@@H]([C@H](OC(=O)c1cccnc1)[C@@H]2OC(C)=O)[C@]4(C)O` (some centres undefined), in data set [1], the result was inactive.
On the same count and under the same terms, under `CC(=O)OC[C@]12[C@H](OC(C)=O)[C@H](OC(C)=O)[C@@H]3[C@@H](OC(C)=O)[C@@]14O[C@@]3(C)COC(=O)c1cccnc1CCC(C)C(=O)O[C@@H]([C@H](OC(=O)c1ccccc1)[C@@H]2OC(C)=O)[C@]4(C)O` (some centres undefined) stands “inactive”.
The same measure, in the same setting: under `CC(=O)OC[C@]12[C@H](OC(C)=O)[C@H](OC(C)=O)[C@@H]3[C@@H](OC(C)=O)[C@@]14O[C@@]3(C)COC(=O)c1cccnc1CCC(C)C(=O)O[C@@H]([C@H](OC(=O)c1ccco1)[C@@H]2OC(C)=O)[C@]4(C)O` (some centres undefined) stands “inactive”; under `CC(=O)O[C@@H]1[C@@H]2[C@@H](OC(C)=O)[C@@]34O[C@@]2(C)COC(=O)c2cnccc2C(C)C(C)C(=O)O[C@@H]([C@H](OC(C)=O)[C@H](OC(C)=O)[C@@]3(COC(=O)c2ccco2)[C@@H]1OC(C)=O)[C@]4(C)O` (some centres undefined), “inactive”.
`CC(=O)OC[C@]12[C@H](OC(C)=O)[C@H](OC(C)=O)[C@@H]3[C@@H](OC(C)=O)[C@@]14O[C@@]3(C)COC(=O)c1cccnc1C(C)C(C)C(=O)O[C@@H]([C@H](OC(C)=O)[C@@H]2OC(C)=O)[C@]4(C)O` (some centres undefined) [EUONYMINE]: the EC50 in [1] worked out at 0.2 µg/mL (≈ 0.248 µM).
As for `CC(=O)OC[C@]12[C@H](OC(C)=O)[C@H](OC(C)=O)[C@@H]3[C@@H](OC(C)=O)[C@@]14O[C@@]3(C)COC(=O)c1cccnc1C(C)C(C)C(=O)O[C@@H]([C@H](OC(=O)c1ccccc1)[C@@H]2OC(C)=O)[C@@]4(C)O` (some centres undefined) [FORRESTINE], the selectivity ratio in [2] was above 208.
`CC(=O)O[C@@H]1[C@@H]2[C@@H](OC(C)=O)[C@@]34O[C@@]2(C)COC(=O)c2cnccc2C(C)C(C)(O)C(=O)O[C@@H]([C@H](OC(C)=O)[C@H](OC(C)=O)[C@@]3(COC(=O)c2ccco2)[C@@H]1OC(C)=O)[C@]4(C)O` (some centres undefined) [HYPOGLAUNINE A]: the selectivity ratio in [2] is above 769.
For `CC(=O)OC[C@]12[C@H](OC(C)=O)[C@H](OC(C)=O)[C@@H]3[C@@H](OC(C)=O)[C@@]14O[C@@]3(C)COC(=O)c1cnccc1C(C)C(C)(O)C(=O)O[C@@H]([C@H](OC(=O)c1ccco1)[C@@H]2OC(C)=O)[C@]4(C)O` (some centres undefined) [HYPOGLAUNINE B], the EC50 in [1] was 0.1 µg/mL (≈ 0.114 µM). Moreover, the selectivity ratio in data set [2] was above 1000.
Take `CC(=O)OC[C@]12[C@H](OC(C)=O)[C@H](OC(C)=O)[C@@H]3[C@@H](OC(=O)c4ccco4)[C@@]14O[C@@]3(C)COC(=O)c1cccnc1C(C)C(C)C(=O)O[C@@H]([C@H](OC(C)=O)[C@@H]2OC(C)=O)[C@]4(C)O` (some centres undefined) [HYPONINE A]: in data set [1], the 50% effective concentration (EC50) is 1 µg/mL (≈ 1.17 µM).
Consider `CC(=O)O[C@@H]1[C@H](OC(C)=O)[C@@]2(COC(=O)c3ccco3)[C@H](OC(C)=O)C(=O)[C@@H]3[C@@H](OC(C)=O)[C@@]24O[C@@]3(C)COC(=O)c2cccnc2C(C)C(C)C(=O)O[C@@H]1[C@]4(C)O` (some centres undefined) [HYPONINE B], for which, in data set [1], the EC50 was determined as 0.1 µg/mL (≈ 0.123 µM). Moreover, the selectivity ratio in data set [2] is above 1000.
Regarding `CC(=O)OC[C@]12[C@H](OC(C)=O)[C@H](OC(C)=O)[C@@H]3[C@@H](OC(C)=O)[C@@]14O[C@@]3(C)COC(=O)c1cccnc1C(C)C(C)C(=O)O[C@@H]([C@H](OC(=O)c1ccco1)[C@@H]2OC(C)=O)[C@]4(C)O` (some centres undefined) [HYPONINE F], the selectivity ratio in data set [2] was above 2.8.
For the molecule `CC(=O)OC[C@]12[C@H](OC(C)=O)[C@H](OC(C)=O)[C@@H]3[C@@H](O)[C@@]14O[C@@]3(C)COC(=O)c1cccnc1C(C)C(C)C(=O)O[C@@H]([C@H](OC(C)=O)[C@@H]2OC(C)=O)[C@]4(C)O` (some centres undefined) [NEOEUONYMINE], the EC50 in data set [1] was found to be 0.88 µg/mL (≈ 1.15 µM). Further, the selectivity ratio in data set [2] was above 113.
For `CC(=O)OC[C@]12[C@H](OC(C)=O)[C@H](OC(C)=O)[C@@H]3[C@@H](OC(C)=O)[C@@]14O[C@@]3(C)COC(=O)c1cccnc1CCC(C)(O)C(=O)O[C@@H]([C@H](O)[C@@H]2OC(C)=O)[C@@]4(C)O` (some centres undefined) [TRIPFORDINE A], the IC50 is above 25 µg/mL in [3]; above 4 µg/mL in data set [4]; above 4 µg/mL in data set [5]; above 4 µg/mL in data set [6]; above 4 µg/mL in data set [7]; above 4 µg/mL in [8]. For the same molecule, the IC50 in data set [9] was above 4 µg/mL. In addition, in [1], the EC50 turned out to be 13.4 µg/mL (≈ 17.2 µM). For the same molecule, in data set [2], the selectivity ratio came out at 1.9.
In the case of `CC(=O)OC[C@]12[C@H](OC(C)=O)[C@H](OC(C)=O)[C@@H]3[C@@H](O)[C@@]14O[C@@]3(C)COC(=O)c1cccnc1CCC(C)C(=O)O[C@@H]([C@H](OC(C)=O)[C@@H]2OC(C)=O)[C@@]4(C)O` (some centres undefined) [TRIPFORDINE B], the IC50 in data set [3] was above 25 µg/mL; in [4] it was above 4 µg/mL; in [5] it was above 4 µg/mL; in [6], above 4 µg/mL; in [7] it was above 4 µg/mL; in data set [8] it was above 4 µg/mL. Also, the IC50 in data set [9] is above 4 µg/mL. In addition, the outcome in [1] was inactive.
`CC(=O)OC[C@]12[C@H](OC(C)=O)[C@H](OC(C)=O)[C@@H]3[C@@H](O)[C@@]14O[C@@]3(C)COC(=O)c1cnccc1C(C)C(C)C(=O)O[C@@H]([C@H](OC(C)=O)[C@@H]2OC(C)=O)[C@@]4(C)O` (some centres undefined) [TRIPFORDINE C]: the IC50 was above 25 µg/mL in data set [3]; above 4 µg/mL in data set [4]; above 4 µg/mL in data set [5]; above 4 µg/mL in [6]; above 4 µg/mL in [7]; above 4 µg/mL in [8]. The same molecule came in with an IC50 in data set [9] above 4 µg/mL. Also, in data set [1], the outcome was inactive.
For `COC(=O)C[C@@H]1C(=O)CCC(C)C(=O)O[C@@H]2[C@@H]3[C@@H](OC(C)=O)[C@@]45O[C@@]3(C)COC(=O)c3cccnc3C(C)C(C)C(=O)O[C@@H]([C@H](OC(C)=O)[C@H](OC(C)=O)[C@@]4(COC1=O)[C@@H]2OC(C)=O)[C@]5(C)O` (some centres undefined) [TRIPTONINE A], the EC50 in data set [1] was 2.5 µg/mL (≈ 2.64 µM). Also, the selectivity ratio in data set [2] is above 39.4.
The like results for `COC(=O)C[C@@H]1C(=O)CC[C@H](C)C(=O)O[C@@H]2[C@@H]3[C@@H](OC(C)=O)[C@@]45O[C@@]3(C)COC(=O)c3cnccc3[C@@H](C)[C@@H](O)C(=O)O[C@@H]([C@H](OC(C)=O)[C@H](OC(C)=O)[C@@]4(COC1=O)[C@@H]2OC(C)=O)[C@]5(C)O` [TRIPTONINE B] were, in that order, below 0.1 µg/mL and above 1000.
The like results for `CC(=O)OC[C@]12[C@H](OC(C)=O)[C@H](OC(C)=O)[C@@H]3[C@@H](OC(C)=O)[C@@]14O[C@@]3(C)COC(=O)c1cccnc1CCC(C)(O)C(=O)O[C@@H]([C@H](OC(=O)c1ccccc1)[C@@H]2OC(C)=O)[C@]4(C)O` (some centres undefined) [WILFORDINE] were, in that order, below 0.1 µg/mL and above 200.
In the case of `CC(=O)OC[C@]12[C@H](OC(C)=O)[C@H](OC(C)=O)[C@@H]3[C@@H](OC(C)=O)[C@@]14O[C@@]3(C)COC(=O)c1cccnc1CCC(C)(O)C(=O)O[C@@H]([C@H](OC(=O)c1ccco1)[C@@H]2OC(C)=O)[C@]4(C)O` (some centres undefined) [WILFORTRINE], the EC50 in data set [1] is below 0.1 µg/mL. Besides, in data set [2], the selectivity ratio was above 1000.
